Consider 24 molecules from ChEMBL document CHEMBL4000187, “Design and synthesis of emodin derivatives as novel inhibitors of ATP-citrate lyase” (Eur J Med Chem, 2017).

The source made the active and inactive calls. The calls are words filed in the database; no cut-off is given here. Some results are limits rather than exact numbers.

In one experiment the target is T1, ATP-citrate synthase (Homo sapiens, UniProt P53396).
T1 sequence (P53396 whole entry): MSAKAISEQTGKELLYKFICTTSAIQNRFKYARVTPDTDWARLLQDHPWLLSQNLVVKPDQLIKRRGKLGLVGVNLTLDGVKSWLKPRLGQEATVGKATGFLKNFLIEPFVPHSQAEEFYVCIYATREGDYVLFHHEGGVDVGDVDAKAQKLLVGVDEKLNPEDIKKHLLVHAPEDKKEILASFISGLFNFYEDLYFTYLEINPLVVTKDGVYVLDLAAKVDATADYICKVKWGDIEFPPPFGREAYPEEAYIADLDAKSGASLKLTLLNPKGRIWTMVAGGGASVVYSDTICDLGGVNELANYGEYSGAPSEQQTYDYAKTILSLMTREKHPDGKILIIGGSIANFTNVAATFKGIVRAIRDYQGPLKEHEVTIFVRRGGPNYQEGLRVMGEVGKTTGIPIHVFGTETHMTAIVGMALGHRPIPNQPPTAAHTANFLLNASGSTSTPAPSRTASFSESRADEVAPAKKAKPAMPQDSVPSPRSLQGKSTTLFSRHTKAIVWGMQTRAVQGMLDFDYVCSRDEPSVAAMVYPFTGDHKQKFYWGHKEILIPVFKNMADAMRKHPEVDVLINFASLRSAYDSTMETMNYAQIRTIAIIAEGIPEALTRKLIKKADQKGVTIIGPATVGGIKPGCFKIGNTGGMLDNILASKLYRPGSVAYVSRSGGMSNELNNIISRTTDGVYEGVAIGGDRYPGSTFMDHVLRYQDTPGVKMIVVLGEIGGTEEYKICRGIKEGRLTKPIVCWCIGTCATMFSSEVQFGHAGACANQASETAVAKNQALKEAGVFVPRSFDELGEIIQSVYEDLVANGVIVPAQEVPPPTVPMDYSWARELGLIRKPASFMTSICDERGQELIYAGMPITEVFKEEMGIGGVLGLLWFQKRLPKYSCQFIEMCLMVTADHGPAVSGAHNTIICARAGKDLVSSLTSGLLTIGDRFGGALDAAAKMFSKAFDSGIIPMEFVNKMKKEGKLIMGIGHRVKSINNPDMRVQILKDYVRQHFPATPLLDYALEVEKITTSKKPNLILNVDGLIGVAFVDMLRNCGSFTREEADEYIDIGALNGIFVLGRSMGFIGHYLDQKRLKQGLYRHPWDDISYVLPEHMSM
Description: Inhibition of ATP citrate lyase (unknown origin) using sodium citrate as substrate after 60 mins by ADP-Glo luminescence assay. The method, boiled down:
(§1)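 ADP-Glo reagent then added for 45 min at room temperature, and ADP formed was read by luminescence. Dose-response run in duplicate over 0.03–30 µM in 3.3-fold serial dilutions.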
In general terms: In ADP-Glo the light output rises with the ADP produced.

The target in experiment [1] is T2, ATP-citrate synthase (Homo sapiens) (UniProt P53396).
T2 sequence (whole entry): T1 sequence (P53396 whole entry)
Description: Inhibition of ATP citrate lyase (unknown origin) at 10 uM using sodium citrate as substrate after 60 mins by ADP-Glo luminescence assay relative to control. The method, boiled down: as §1

The test system of experiment [2] is A549. In words: Antiproliferative activity against human A549 cells at 5 uM after 24 hrs by WST1 assay relative to control. It counts as functional. The note with it: A549, 24 h. The method, boiled down:
(§2)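 A549 cells seeded at 5 × 10⁴/well in Ham's F-12 with 10% FBS, with or without compound, cultured 24 h at 37 °C in 5% CO₂. Single-concentration screen at 5 µM; dose-escalation at 1, 5, 10 µM. WST-1 reagent added, 1 h incubation, absorbance at 450 nm. ACL shRNA/siRNA knockdown served as positive control.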

Experiment [3] has as its system A549. In words: Antiproliferative activity against human A549 cells after 24 hrs by WST1 assay. It counts as functional, cell-based. The procedure, abridged: as §2
Experiment [4] has as its system HMLE. In words: Inhibition of cancer stemness in snail expressing HMLE cells under 3D culture condition assessed as induction of apoptosis in spheroid at 25 uM by Hoechst 33342/Sytox green staining-based confocal microscopic method. It counts as functional, cell-based. The note with it: Homo sapiens. The method, boiled down:
(§3)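 Cells seeded at 2000 per well onto 1.5% agarose-coated wells and grown 2 days at 37 °C, 5% CO₂ to form spheroids before treatment. Staining used Hoechst 33342 for all nuclei plus Sytox Green for dead cells, each at 1:10,000 final. Confocal imaging measured spheroid inner area and Sytox Green integrated density (IntDen), with IntDen/Area as the index.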

Experiment [5] concerns A549. Description: Inhibition of cancer stemness in human A549 cells under 3D culture condition assessed as reduction in spheroid size at 25 uM by Hoechst 33342/Sytox green staining-based confocal microscopic method. It counts as functional, cell-based. The method, boiled down: as §3
The test system of experiment [6] is A549. Description: Inhibition of cancer stemness in human A549 cells under 3D culture condition assessed as induction of apoptosis in spheroid at 25 uM by Hoechst 33342/Sytox green staining-based confocal microscopic method. It counts as functional, cell-based. The method, boiled down:
as §3

The test system of experiment [7] is HMLE. In words: Inhibition of cancer stemness in snail expressing HMLE cells under 3D culture condition assessed as reduction in spheroid size at 25 uM by Hoechst 33342/Sytox green staining-based confocal microscopic method. It counts as functional, cell-based. The note with it: Homo sapiens. The procedure, abridged: as §3
Experiment [8] concerns HMLE. Description: Inhibition of cancer stemness in snail expressing HMLE cells under 3D culture condition assessed as induction of apoptosis in spheroid by Hoechst 33342/Sytox green staining-based confocal microscopic method. It counts as functional, cell-based. The note with it: Homo sapiens. The method, boiled down: as §3
Experiment [9] concerns the target T2, ATP-citrate synthase (Homo sapiens). In words: Inhibition of ATP citrate lyase (unknown origin) at 3.3 uM using sodium citrate as substrate after 60 mins by ADP-Glo luminescence assay relative to control. The procedure, abridged:
as §1

The test system of experiment [10] is A549. In words: Antiproliferative activity against human A549 cells at 10 uM after 24 hrs by WST1 assay relative to control. It counts as functional. The settings on record: A549, 24 h. The method, boiled down:
as §2

The test system of experiment [11] is A549. Description: Inhibition of cancer stemness in human A549 cells under 3D culture condition assessed as reduction in spheroid size by Hoechst 33342/Sytox green staining-based confocal microscopic method. It counts as functional, cell-based. The procedure, abridged:
as §3

The test system of experiment [12] is A549. Description: Inhibition of cancer stemness in human A549 cells under 3D culture condition assessed as induction of apoptosis in spheroid by Hoechst 33342/Sytox green staining-based confocal microscopic method. It counts as functional, cell-based. The procedure, abridged:
as §3

Experiment [13] has as its system HMLE. In words: Inhibition of cancer stemness in snail expressing HMLE cells under 3D culture condition assessed as reduction in spheroid size by Hoechst 33342/Sytox green staining-based confocal microscopic method. The note with it: Homo sapiens. It counts as functional, cell-based. The procedure, abridged:
as §3

A word on the IC50: it is the concentration that gives 50% inhibition. The low end stands for greater potency in that assay, the high end for weaker potency in that assay. On ATP-citrate synthase, `COc1cccc(-c2c(O)cc3c(c2O)C(=O)c2c(O)cc(C)cc2C3=O)c1` came in with an IC50 of 21.2 µM.

For `Cc1cc(O)c2c(c1)C(=O)c1cc(O)c(-c3cccnc3)c(O)c1C2=O`, at ATP-citrate synthase, the half-maximal inhibitory concentration (IC50) is 21.1 µM.

Regarding `Cc1cc(O)c2c(c1)C(=O)c1cc3c(c(O)c1C2=O)CN(c1ccccc1)CO3`, 25.8 µM corresponded to half-maximal inhibition at ATP-citrate synthase (IC50).

Broadly, the inhibition is the drop in the measured response relative to a control, in per cent. In turn, `Cc1cc(O)c2c(c1)C(=O)c1cc(O)c(CN3CCCCC3)c(O)c1C2=O` gave an inhibition in [1] of 6%.

For the molecule `Cc1cccc(-c2c(O)cc3c(c2O)C(=O)c2c(O)cc(C)cc2C3=O)c1`, the IC50 against ATP-citrate synthase turned out to be 30 µM.

In the case of `Cc1cc(O)c2c(c1)C(=O)c1cc(O)c(-c3cnn(C)c3)c(O)c1C2=O`, in the experiment on A549 [2], the inhibition at 5 µM was 40 to 80%. At ATP-citrate synthase, this molecule returned a 50% inhibitory concentration (IC50) of 13.3 µM. Moreover, the inhibition entry in the experiment with A549 [3] was “Dose-dependent effect”.

`Cc1cc(O)c2c(c1)C(=O)c1cc(O)c(I)c(O)c1C2=O` registered an IC50 against ATP-citrate synthase of 7.5 µM.

Turning to `Cc1ccc(-c2c(O)cc3c(c2O)C(=O)c2c(O)cc(C)cc2C3=O)cc1`, the inhibition in experiment [1] was determined as 0%.

In turn, `Cc1cc(O)c2c(c1)C(=O)c1c(c(O)c(-c3cccnc3)c(O)c1-c1cccnc1)C2=O` registered an IC50 on ATP-citrate synthase of 23.5 µM.

The molecule `Cc1cc(O)c2c(c1)Cc1cc(O)cc(O)c1C2=O` came in with an inhibition in experiment [1] of 0%.

In turn, `Cc1cc(O)c2c(c1)C(=O)c1cc(O)c(CN(C)c3ccccc3)c(O)c1C2=O` registered an inhibition in [1] of 6%.

For the molecule `COc1cc(OC)cc(-c2c(O)cc3c(c2O)C(=O)c2c(O)cc(C)cc2C3=O)c1`, the inhibition in experiment [1] was 0%.

Take `COc1ccc(-c2ccccc2)cc1NS(=O)(=O)c1cc(Cl)cc(Cl)c1O`: the inhibition entry in the experiment on HMLE [4], in the experiment on A549 [5], in the experiment on A549 [6] and in the experiment on HMLE [7] was “Active” in each case.

For `Cc1cc(O)c2c(c1)C(=O)c1c(Cl)c(O)cc(O)c1C2=O`, in the experiment on A549 [2], the inhibition at 5 µM lay within 40 to 80%. In addition, the IC50 against ATP-citrate synthase stood at 9.6 µM.

In turn, `Cc1cc(O)c2c(c1)C(=O)c1cc(O)cc(O)c1C2=O` came in with an inhibition in [1] of 0%.

Molecule `Cc1cc(O)c2c(c1)C(=O)c1cc(O)c(CN3CCOCC3)c(O)c1C2=O` gave an inhibition in experiment [1] of 10%.

At ATP-citrate synthase, `Cc1cc(O)c2c(c1)C(=O)c1cc3c(c(O)c1C2=O)CN(c1ccc2ocnc2c1)CO3` showed a half-maximal inhibitory concentration (IC50) of 29.7 µM.

In turn, `Cc1cc(O)c2c(c1)Cc1c(Cl)c(O)cc(O)c1C2=O` yielded an inhibition at 5 µM with A549 [2] of 40 to 80%. The molecule also gave an IC50 at ATP-citrate synthase of 3.8 µM.

Regarding `COc1ccc(-c2c(O)cc3c(c2O)C(=O)c2c(O)cc(C)cc2C3=O)cc1`, the IC50 against ATP-citrate synthase came to 18.8 µM.

Take `COc1cc2c(c(OC)c1Cl)C(=O)c1c(OC)cc(C)cc1C2=O`: the inhibition in experiment [1] came out at 0%.

As to `Cc1cc(O)c2c(c1)C(=O)c1cc(O)c(-c3ccccc3)c(O)c1C2=O`, the inhibition in experiment [1] amounted to 8%.

`Cc1cc(O)c2c(c1)C(=O)c1cc(O)c(-c3ccncc3)c(O)c1C2=O` registered an inhibition in [1] of 0%.

In the experiment on A549 [2], `Cc1cc(O)c2c(c1)C(=O)c1cc(O)c(Cl)c(O)c1C2=O` yielded an inhibition at 5 µM of 40 to 80%. Moreover, half-maximal inhibition at ATP-citrate synthase (IC50) required 12.6 µM.

In the case of `Cc1cc(O)c2c(c1)C(=O)c1c(Br)c(O)c(Br)c(O)c1C2=O`, the inhibition result with HMLE [8] was “Dose-dependent effect”; in [9], more than 99%; in [1] it was more than 99%; with A549 [11] it was “Dose-dependent effect”; with A549 [12], “Dose-dependent effect”; in the experiment with HMLE [13], “Dose-dependent effect”. The inhibition entry with A549 [3] was “Dose-dependent effect”. Besides, in the experiment with A549 [2], the inhibition at 5 µM lay in the range of 40 to 80%. In the experiment on A549 [10], this molecule showed an inhibition at 10 µM of 100%. On ATP-citrate synthase, this molecule displayed an IC50 of 2.9 µM.
